The source of these data is ChEMBL document CHEMBL1141703, “Synthesis and in vitro evaluation of imidazopyridazines as novel inhibitors of the malarial kinase PfPK7” (Bioorg Med Chem Lett, 2008).

The target in data set [1] is T1, Putative uncharacterized protein pk7 (Plasmodium falciparum, UniProt O96214).
T1 sequence (O96214 whole entry): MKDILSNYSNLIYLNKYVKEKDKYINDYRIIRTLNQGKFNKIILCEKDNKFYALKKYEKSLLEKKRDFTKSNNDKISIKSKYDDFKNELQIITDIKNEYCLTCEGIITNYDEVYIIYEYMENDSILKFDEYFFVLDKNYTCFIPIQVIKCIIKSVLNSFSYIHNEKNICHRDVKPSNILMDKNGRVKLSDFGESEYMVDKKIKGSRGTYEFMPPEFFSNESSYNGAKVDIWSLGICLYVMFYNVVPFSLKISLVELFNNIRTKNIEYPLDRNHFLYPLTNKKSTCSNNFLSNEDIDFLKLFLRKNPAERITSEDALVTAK
The data set is described as follows: (§1) Inhibition of Plasmodium falciparum PK7.

Data set [2] has as its system Plasmodium falciparum. The data set is described as follows: Antimalarial activity against chloroquine-sensitive Plasmodium falciparum 3D7 by [3H]hypoxanthine uptake. Type of data set: functional, organism-based. A digest of the protocol:
(§2)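 P. falciparum blood-stage growth measured by ³H-hypoxanthine incorporation, with chloroquine as the reference standard. Strains: 3D7, a drug-sensitive laboratory clone of the NF54 isolate, and K1 (Thailand), which is resistant to chloroquine, pyrimethamine and cycloguanil. Values are IC50 in μM.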

The test system of data set [3] is Plasmodium falciparum. The data set is described as follows: Antimalarial activity against multidrug-resistant Plasmodium falciparum K1 by [3H]hypoxanthine uptake. Type of data set: functional, organism-based. A digest of the protocol:
as §2

The test system of the next data set is KB. Kind of data set: Cytotoxicity against human KB cells. Format: cell-based.
Data set [4] is described as follows: Selectivity index, ratio of IC50 for human KB cells to IC50 for Plasmodium falciparum 3D7. Format: toxicity, cell-based. The settings on record: read-out: Ratio IC50. A digest of the protocol:
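Ratio of the human KB cell cytotoxicity IC50 to the P. falciparum 3D7 IC50. 3D7 is a drug-sensitive laboratory clone of the NF54 isolate. Parasite IC50 (μM) came from a 3H-hypoxanthine incorporation assay run with chloroquine as the standard.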

For data set [5], the target named is T2, Putative uncharacterized protein pk7 (Plasmodium falciparum) (UniProt O96214).
T2 sequence (whole entry): T1 sequence (O96214 whole entry)
Described as §1.

Active and inactive are the calls of the source. The rule behind the calls is not given here.

The IC50 is the concentration that gives 50% inhibition. High values mean weaker potency, low ones greater potency. In data set [1], `N#Cc1ccc(-c2cnc3ccc(NCCO)nn23)cc1` had an IC50 of 1000 nM.

In turn, `C[C@H](CO)Nc1ccc2ncc(-c3ccc(C#N)cc3)n2n1` registered an IC50 in data set [1] of 1000 nM.

As to `N#Cc1ccc(-c2cnc3ccc(NCc4cccnc4)nn23)cc1`, the IC50 in data set [1] was 810 nM.

The compound `CN(Cc1ccc(F)cc1)c1ccc2ncc(-c3ccc(C#N)cc3)n2n1` came in with an IC50 in data set [1] of 1070 nM.

In data set [1], `N#Cc1ccc(-c2cnc3ccc(NC4CCCNC4)nn23)cc1` (racemic) yielded an IC50 of 2100 nM.

For `CC(C)[C@H](N)c1cccc(N2CCOCC2)c1`, it took 43000 nM to reach half-maximal inhibition in data set [1] (IC50).

In turn, `CN(Cc1ccc(F)cc1)c1ccc2ncc(-c3ccc(N)cc3)n2n1` returned an IC50 in data set [1] of 42000 nM.

`CN(Cc1ccc(F)cc1)c1ccc2ncc(-c3ccc(CN4CCC(O)CC4)cc3)n2n1` gave an IC50 in data set [1] of 103000 nM.

Consider `COCCNc1ccc2ncc(-c3ccc(C#N)cc3)n2n1`, for which, in data set [1], the IC50 amounted to 1400 nM.

`N#Cc1ccc(-c2cnc3ccc(NC4CCCCC4)nn23)cc1`: the IC50 in data set [1] amounted to 340 nM.

`COC[C@H](C)Nc1ccc2ncc(-c3ccc(C#N)cc3)n2n1`: the IC50 in data set [1] came out at 820 nM; in the data set on Plasmodium falciparum [2], 6.06 µM; in the data set with Plasmodium falciparum [3] it was 10.5 µM; with KB it was 25.8 µM. Moreover, in data set [4], the selectivity ratio worked out at 4.25.

In the case of `CC(C)[C@@H](CO)Nc1ccc2ncc(-c3ccc(CO)cc3)n2n1`, the IC50 in data set [1] came to 7400 nM.

As for `CC(C)[C@@H](CO)Nc1ccc2ncc(-c3ccc(CC(=O)O)cc3)n2n1`, the IC50 in data set [1] worked out at 111000 nM.

As for `N#Cc1ccc(-c2cnc3ccc(NCC4CC4)nn23)cc1`, the IC50 in data set [1] was 580 nM; with Plasmodium falciparum [2], 7.15 µM; in the data set with Plasmodium falciparum [3], 12.7 µM; with KB, 21.2 µM. The selectivity ratio in data set [4] is 2.96.

In data set [1], `CN(Cc1ccc(F)cc1)c1ccc2ncc(-c3ccc(CNCO)cc3)n2n1` registered an IC50 of 34000 nM.

`CN(Cc1cccnc1)c1ccc2ncc(-c3ccc(C#N)cc3)n2n1` displayed an IC50 in data set [1] of 1260 nM.

Regarding `C[C@H](N)c1cccc(N2CCOCC2)c1`, in data set [1], inhibition was half-maximal at 25000 nM (IC50).

`COc1ccc(-c2cnc3ccc(NCc4cccnc4)nn23)cc1` gave an IC50 in data set [1] of 11600 nM.

For the compound `CC(C)[C@@H](CO)Nc1ccc2ncc(-c3ccc(C#N)cc3)n2n1`, the IC50 came to 280 nM in data set [1], 2.6 µM in the data set with Plasmodium falciparum [2], 6.86 µM in the data set on Plasmodium falciparum [3] and 52.2 µM with KB. In addition, the selectivity ratio in data set [4] came out at 20.1.

In data set [1], `N#Cc1ccc(-c2cnc3ccc(N[C@H]4CCCC[C@@H]4O)nn23)cc1` (racemic) had an IC50 of 220 nM.

`CCN(CC)CCCC(C)Nc1ccnc2cc(Cl)ccc12` (stereo not given) [CHLOROQUINE] showed an IC50 in the data set with KB of 97.5 µM.

In the case of `C[C@@H](CO)Nc1ccc2ncc(-c3ccc(C#N)cc3)n2n1`, the IC50 in data set [1] worked out at 440 nM; in the data set with Plasmodium falciparum [2] it was 5.26 µM; with Plasmodium falciparum [3], 9.93 µM; in the data set with KB it was 21.2 µM. Moreover, in data set [4], the selectivity ratio is 4.03.

`N#Cc1ccc(-c2cnc3ccc(N[C@H]4CCC[C@H](O)C4)nn23)cc1` (racemic) showed an IC50 in data set [1] of 260 nM.

In turn, `C[C@@H](N)c1cccc(N2CCOCC2)c1` came in with an IC50 in data set [1] of 4800 nM.

As to `CC(C)[C@@H](CO)Nc1ccc2ncc(-c3ccc(CC#N)cc3)n2n1`, in data set [1], the IC50 turned out to be 25000 nM.

For the compound `CC(C)[C@@H](CO)Nc1ccc2ncc(-c3ccc(N)cc3)n2n1`, the IC50 in data set [1] turned out to be 34000 nM.

For the compound `N#Cc1ccc(-c2cnc3ccc(NCC4CCCO4)nn23)cc1` (stereo not given), the IC50 in data set [1] was found to be 750 nM.

Turning to `CN(Cc1ccc(F)cc1)c1ccc2ncc(-c3ccc(Cn4ccnc4)cc3)n2n1`, the IC50 in data set [1] turned out to be 56000 nM.

For the compound `CC(C)[C@@H](CO)Nc1ccc2ncc(-c3ccc(C(N)=O)cc3)n2n1`, the IC50 in data set [1] was 770 nM; in the data set on Plasmodium falciparum [2], 2.46 µM; in the data set with Plasmodium falciparum [3], 3.89 µM; with KB, 13 µM. The selectivity ratio in data set [4] was 5.27.

Take `N#Cc1ccc(-c2cnc3ccc(NCc4ccc(N5CCOCC5)cc4)nn23)cc1`: in data set [1], the IC50 turned out to be 8000 nM.

Consider `CC(C)[C@@H](CO)Nc1ccc2ncc(-c3ccc(CN)cc3)n2n1`, for which, in data set [1], the IC50 turned out to be 104000 nM.

As to `CN(Cc1ccc(F)cc1)c1ccc2ncc(-c3ccc(C(N)=O)cc3)n2n1`, in data set [1], the IC50 was determined as 1100 nM.

`N#Cc1ccc(-c2cnc3ccc(N[C@H]4CC[C@H](O)CC4)nn23)cc1`: the IC50 in data set [1] was found to be 130 nM; in the data set with Plasmodium falciparum [2] it was 1.03 µM; in the data set on Plasmodium falciparum [3], 2.65 µM; in the data set on KB, 24 µM. The selectivity ratio in data set [4] came to 23.3.

In the case of `CC(C)[C@@H](N)c1cccc(N2CCOCC2)c1`, the result in data set [5] was inactive.

In turn, `CN(Cc1ccc(F)cc1)c1ccc2ncc(-c3ccc(CO)cc3)n2n1` had an IC50 in data set [1] of 21000 nM.

`c1cncc(CNc2ccc3ncc(-c4ccncc4)n3n2)c1` returned an IC50 in data set [1] of 7900 nM.
